Measured values taken from ChEMBL document CHEMBL2331093, “Synthesis and biological evaluation of novel propargyl amines as potential fluorine-18 labeled radioligands for detection of MAO-B activity” (Bioorg Med Chem, 2013).

How the values were obtained:
[1] = target: T1, Amine oxidase [flavin-containing] B (Homo sapiens, UniProt P27338); test: Inhibition of recombinant human MAO-B assessed as inhibition of kynuramine oxidation by spectrophotometry
T1 sequence (P27338 whole entry): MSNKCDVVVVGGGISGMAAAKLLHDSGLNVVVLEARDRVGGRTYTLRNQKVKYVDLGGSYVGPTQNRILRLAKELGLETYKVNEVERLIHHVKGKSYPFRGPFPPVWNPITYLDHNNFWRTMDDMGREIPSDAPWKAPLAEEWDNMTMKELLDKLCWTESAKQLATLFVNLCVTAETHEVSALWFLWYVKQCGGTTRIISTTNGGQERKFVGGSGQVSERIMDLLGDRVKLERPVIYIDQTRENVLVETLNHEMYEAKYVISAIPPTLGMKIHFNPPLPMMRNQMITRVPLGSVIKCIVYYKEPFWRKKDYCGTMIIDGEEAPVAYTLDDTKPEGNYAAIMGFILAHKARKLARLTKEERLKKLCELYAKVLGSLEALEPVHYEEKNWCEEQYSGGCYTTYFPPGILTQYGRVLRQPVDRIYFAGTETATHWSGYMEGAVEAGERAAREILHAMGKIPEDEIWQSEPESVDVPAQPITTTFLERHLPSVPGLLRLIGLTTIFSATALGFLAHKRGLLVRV

[2] = target: T2, Amine oxidase [flavin-containing] A (Homo sapiens, UniProt P21397); test: Inhibition of recombinant human MAO-A assessed as inhibition of kynuramine oxidation by spectrophotometry
T2 sequence (P21397 whole entry): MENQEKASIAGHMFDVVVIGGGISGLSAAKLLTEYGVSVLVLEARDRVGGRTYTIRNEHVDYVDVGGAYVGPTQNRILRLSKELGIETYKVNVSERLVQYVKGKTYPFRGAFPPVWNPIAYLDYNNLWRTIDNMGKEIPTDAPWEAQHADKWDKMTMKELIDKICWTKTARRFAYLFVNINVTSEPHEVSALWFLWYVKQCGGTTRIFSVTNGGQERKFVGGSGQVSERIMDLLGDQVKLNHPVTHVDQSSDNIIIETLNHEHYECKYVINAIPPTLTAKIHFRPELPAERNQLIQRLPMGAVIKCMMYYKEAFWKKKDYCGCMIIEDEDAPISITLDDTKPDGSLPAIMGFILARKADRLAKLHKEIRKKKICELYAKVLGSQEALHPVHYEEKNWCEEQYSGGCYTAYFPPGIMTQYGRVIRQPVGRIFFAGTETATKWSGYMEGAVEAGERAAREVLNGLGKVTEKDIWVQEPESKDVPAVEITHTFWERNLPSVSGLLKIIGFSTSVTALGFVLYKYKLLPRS

[3] = Stability of the compound in PBS buffer at pH 7.4 up to 150 mins; format: physicochemical; conditions: pH 7.4, 2.5 h
Cortex [4] = test: Drug uptake in human cortex at 4 MBq/200 ml after 90 mins by in vitro autoradiography; format: ADME, tissue-based; conditions: 1.5 h
How it was run: (§1)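 In vitro autoradiography with the fluorine-18 labeled radioligand on human postmortem brain tissue sections.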

[5] = Drug uptake in human hippocampus at 4 MBq/200 ml after 90 mins by in vitro autoradiography in presence of MAO-A ligand pirlindole; format: ADME, tissue-based; conditions: 1.5 h; how it was run: as §1
[6] = Drug uptake in human hippocampus at 4 MBq/200 ml after 90 mins by in vitro autoradiography in presence of MAO-B inhibitor rasagiline; format: ADME, tissue-based; conditions: 1.5 h; how it was run: as §1
Cortex [7] = test: Drug uptake in human cortex at 4 MBq/200 ml after 90 mins by in vitro autoradiography in presence of MAO-A ligand pirlindole; format: ADME, tissue-based; conditions: 1.5 h; how it was run: as §1
[8] = Drug uptake in human basal ganglia at 4 MBq/200 ml after 90 mins by in vitro autoradiography in presence of MAO-B inhibitor rasagiline; format: ADME; conditions: 1.5 h; how it was run: as §1
Cortex [9] = test: Drug uptake in human cortex at 4 MBq/200 ml after 90 mins by in vitro autoradiography in presence of MAO-B inhibitor L-deprenyl; format: ADME, tissue-based; conditions: 1.5 h; how it was run: as §1
[10] = Drug uptake in human thalamus at 4 MBq/200 ml after 90 mins by in vitro autoradiography in presence of MAO-B inhibitor L-deprenyl; format: ADME, tissue-based; conditions: 1.5 h; how it was run: as §1
Cortex [11] = test: Drug uptake in human cortex at 4 MBq/200 ml after 90 mins by in vitro autoradiography in presence of MAO-B inhibitor rasagiline; format: ADME, tissue-based; conditions: 1.5 h; how it was run: as §1
[12] = Drug uptake in human basal ganglia at 4 MBq/200 ml after 90 mins by in vitro autoradiography in presence of MAO-B inhibitor L-deprenyl; format: ADME; conditions: 1.5 h; how it was run: as §1
[13] = Drug uptake in human thalamus at 4 MBq/200 ml after 90 mins by in vitro autoradiography in presence of MAO-A ligand pirlindole; format: ADME, tissue-based; conditions: 1.5 h; how it was run: as §1
[14] = Drug uptake in human hippocampus at 4 MBq/200 ml after 90 mins by in vitro autoradiography; format: ADME, tissue-based; conditions: 1.5 h; how it was run: as §1
[15] = Drug uptake in human thalamus at 4 MBq/200 ml after 90 mins by in vitro autoradiography; format: ADME, tissue-based; conditions: 1.5 h; how it was run: as §1
[16] = Drug uptake in human basal ganglia at 4 MBq/200 ml after 90 mins by in vitro autoradiography; format: ADME; conditions: 1.5 h; how it was run: as §1
[17] = Drug uptake in human basal ganglia at 4 MBq/200 ml after 90 mins by in vitro autoradiography in presence of MAO-A ligand pirlindole; format: ADME; conditions: 1.5 h; how it was run: as §1
[18] = Drug uptake in human thalamus at 4 MBq/200 ml after 90 mins by in vitro autoradiography in presence of MAO-B inhibitor rasagiline; format: ADME, tissue-based; conditions: 1.5 h; how it was run: as §1
[19] = Drug uptake in human hippocampus at 4 MBq/200 ml after 90 mins by in vitro autoradiography in presence of MAO-B inhibitor L-deprenyl; format: ADME, tissue-based; conditions: 1.5 h; how it was run: as §1
Brain = test: Drug uptake in cynomolgus monkey brain at 168 MBq, iv by PET imaging; format: ADME, organism-based, Macaca fascicularis; conditions: in vivo
How it was run: (§2)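 PET brain imaging in a cynomolgus monkey after injection of the fluorine-18 labeled radioligand; regional radioactivity uptake expressed as %SUV over time post injection.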

[20] = Drug uptake in human putamen at 4 MBq/200 ml after 90 mins by in vitro autoradiography in presence of MAO-B inhibitor L-deprenyl; format: ADME, tissue-based; conditions: 1.5 h; how it was run: as §1
[21] = Drug uptake in human putamen at 4 MBq/200 ml after 90 mins by in vitro autoradiography in presence of MAO-B inhibitor rasagiline; format: ADME, tissue-based; conditions: 1.5 h; how it was run: as §1
Plasma [22] = test: Metabolic stability in cynomolgus monkey plasma assessed as metabolite M1 retention time at 168 MBq, iv by HPLC analysis; format: ADME, organism-based, Macaca fascicularis; conditions: in vivo
[23] = Drug uptake in human caudate nucleus at 4 MBq/200 ml after 90 mins by in vitro autoradiography in presence of MAO-B inhibitor rasagiline; format: ADME, tissue-based; conditions: 1.5 h; how it was run: as §1
Plasma [24] = test: Metabolic stability in cynomolgus monkey plasma assessed as metabolite M3 retention time at 168 MBq, iv by HPLC analysis; format: ADME, organism-based, Macaca fascicularis; conditions: in vivo
[25] = Metabolic stability in cynomolgus monkey plasma assessed as parent compound at 168 MBq, iv after 120 mins by HPLC analysis; format: ADME, organism-based, Macaca fascicularis; conditions: read-out: Stability
[26] = Drug uptake in cynomolgus monkey cerebellum at 168 MBq, iv by PET imaging; format: ADME, organism-based, Macaca fascicularis; conditions: in vivo; how it was run: as §2
[27] = Drug uptake in human putamen at 4 MBq/200 ml after 90 mins by in vitro autoradiography in presence of MAO-A ligand pirlindole; format: ADME, tissue-based; conditions: 1.5 h; how it was run: as §1
[28] = Drug uptake in cynomolgus monkey striatum at 168 MBq, iv by PET imaging; format: ADME, organism-based, Macaca fascicularis; conditions: in vivo; how it was run: as §2
[29] = Drug uptake in human caudate nucleus at 4 MBq/200 ml after 90 mins by in vitro autoradiography in presence of MAO-B inhibitor L-deprenyl; format: ADME, tissue-based; conditions: 1.5 h; how it was run: as §1
Thalamus = test: Drug uptake in cynomolgus monkey thalamus at 168 MBq, iv by PET imaging; format: ADME, organism-based, Macaca fascicularis; conditions: in vivo; how it was run: as §2
Plasma [30] = test: Metabolic stability in cynomolgus monkey plasma assessed as metabolite M2 retention time at 168 MBq, iv by HPLC analysis; format: ADME, organism-based, Macaca fascicularis; conditions: in vivo
Plasma [31] = test: Metabolic stability in cynomolgus monkey plasma assessed as metabolite M5 retention time at 168 MBq, iv by HPLC analysis; format: ADME, organism-based, Macaca fascicularis; conditions: in vivo
Plasma [32] = test: Metabolic stability in cynomolgus monkey plasma assessed as metabolite M4 retention time at 168 MBq, iv by HPLC analysis; format: ADME, organism-based, Macaca fascicularis; conditions: in vivo
[33] = Drug uptake in human caudate nucleus at 4 MBq/200 ml after 90 mins by in vitro autoradiography in presence of MAO-A ligand pirlindole; format: ADME, tissue-based; conditions: 1.5 h; how it was run: as §1
[34] = Drug uptake in human putamen at 4 MBq/200 ml after 90 mins by in vitro autoradiography; format: ADME, tissue-based; conditions: 1.5 h; how it was run: as §1
[35] = Drug uptake in human caudate nucleus at 4 MBq/200 ml after 90 mins by in vitro autoradiography; format: ADME, tissue-based; conditions: 1.5 h; how it was run: as §1
[36] = Metabolic stability in cynomolgus monkey plasma assessed as parent compound at 168 MBq, iv after 45 mins by HPLC analysis; format: ADME, organism-based, Macaca fascicularis; conditions: read-out: Stability
[37] = Drug uptake in cynomolgus monkey cortex at 168 MBq, iv by PET imaging; format: ADME, organism-based, Macaca fascicularis; conditions: in vivo; how it was run: as §2

## C#CCN(C)[C@H](CF)Cc1ccco1
[1]
  IC50: 208 nM
[2]
  IC50: > 2000 nM

## C#CCN(C)[C@H](C[19F])CC(C)C
[3]
  Stability: Stable

## C#CCN(C)[C@H](CF)CC(=C)C
[1]
  IC50: 664 nM
[2]
  IC50: > 2000 nM

## C#CCN(C)[C@H](C[18F])Cc1ccco1
Cortex [4]
  Drug uptake: Active
[5]
  Drug uptake: Active
[6]
  Drug uptake: Not Active
Cortex [7]
  Drug uptake: Active
[8]
  Drug uptake: Not Active
Cortex [9]
  Drug uptake: Not Active
[10]
  Drug uptake: Not Active
Cortex [11]
  Drug uptake: Not Active
[12]
  Drug uptake: Not Active
[13]
  Drug uptake: Active
[14]
  Drug uptake: Active
[15]
  Drug uptake: Active
[16]
  Drug uptake: Active
[17]
  Drug uptake: Active
[18]
  Drug uptake: Not Active
[19]
  Drug uptake: Not Active

## C#CCN(C)[C@H](C[18F])CC(C)C
Brain
  SUV: 250%
[20]
  Drug uptake: Not Active
[21]
  Drug uptake: Not Active
[5]
  Drug uptake: Active
[6]
  Drug uptake: Not Active
Plasma [22]
  Retention_time: 2 min
[23]
  Drug uptake: Not Active
Plasma [24]
  Retention_time: 3.7 min
[25]
  remaining at 2 h: 12%
[26]
  Drug uptake: Not Active
[27]
  Drug uptake: Active
[28]
  Drug uptake: Active
[10]
  Drug uptake: Not Active
[29]
  Drug uptake: Not Active
[13]
  Drug uptake: Active
Thalamus
  Drug uptake: Active
[14]
  Drug uptake: Active
Plasma [30]
  Retention_time: 3.4 min
Plasma [31]
  Retention_time: 6.2 min
[15]
  Drug uptake: Active
Plasma [32]
  Retention_time: 4.2 min
[33]
  Drug uptake: Active
[34]
  Drug uptake: Active
[18]
  Drug uptake: Not Active
[19]
  Drug uptake: Not Active
[35]
  Drug uptake: Active
[36]
  remaining at 0.75 h: 20%
[37]
  Drug uptake: Not Active

## C#CCN(C)[C@H](C[19F])Cc1ccco1
[3]
  Stability: Stable

## C#CCN(C)[C@H](CF)CC(C)C
[1]
  IC50: 132 nM
[2]
  IC50: > 2000 nM
